Measured values from ChEMBL document CHEMBL1155617, “Cytotoxic constituents of Polyalthia longifolia var. pendula” (J Nat Prod, 2000).
Activity calls are given as the source filed them. The calls are words filed in the database; no cut-off is given here.

Tests used:
Assay type in all cases: functional, cell-based
[1] = tested on: AGS; assay: Cytotoxicity against human AGS cells upto 30 uM by MTS colorimetric assay
Method in brief: (§1)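 Cells grown in DMEM with 10% fetal calf serum, seeded and cultured 24 h, then exposed to test compounds for 72 h. Viability read by MTS colorimetric assay.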

[2] = tested on: DLD-1; assay: Cytotoxicity against human DLD1 cells upto 30 by MTS colorimetric assay; method in brief: as §1
[3] = tested on: HA59T; assay: Cytotoxicity against human HA59T cells upto 30 by MTS colorimetric assay; method in brief: as §1
[4] = tested on: HepG2; assay: Cytotoxicity against human HepG2 cells upto 30 by MTS colorimetric assay; method in brief: as §1
[5] = tested on: HA59T; assay: (§2) Cytotoxicity against human HA59T cells by MTS colorimetric assay
Method in brief: (§3)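 Cells grown in DMEM with 10% fetal calf serum and seeded 24 h before treatment. Viability read by MTS colorimetric assay after 72 h compound exposure. IC50 taken as mean concentration giving 50% growth inhibition from replicate values.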

[6] = tested on: HepG2; assay: Cytotoxicity against human HepG2 cells by MTS colorimetric assay; method in brief: as §3
[7] = tested on: DLD-1; assay: Cytotoxicity against human DLD1 cells by MTS colorimetric assay; method in brief: as §3
[8] = tested on: AGS; assay: Cytotoxicity against human AGS cells by MTS colorimetric assay; method in brief: as §3
[9] = as §2; method in brief: as §3

Row | Structure (SMILES) | Activity [1] | Activity [2] | Activity [3] | Activity [4] | IC50 [9] | IC50 [6] | IC50 [7] | IC50 [8] | other results
1 | COc1cc2c(cc1O)[C@@H]1Cc3ccc(O)c(OC)c3CN1CC2 | inactive | inactive | inactive | inactive | – | – | – | – | –
2 | C[C@@H]1CC[C@@]2(O)[C@H](CC[C@H](O)C2(C)C)[C@@]1(C)CCC1=CC(=O)O[C@@H]1O | – | – | – | – | – | – | – | – | Activity [5]: inactive; Activity [6]: inactive; Activity [7]: inactive; Activity [8]: inactive
3 | COc1cc2c(cc1O)C[C@@H]1NCCc3cc(O)c(OC)c-2c31 | inactive | inactive | inactive | inactive | – | – | – | – | –
4 | CC1=CCC[C@@H]2[C@@](C)(CCC3=CC(=O)O[C@@H]3O)[C@H](C)CC[C@@]12C | – | – | – | – | 23.6 µM | > 30 µM | > 30 µM | 26.9 µM | –
5 | c1ccc2c(c1)C[C@H]1NCCc3cc4c(c-2c31)OCO4 [ANONAINE] | – | – | – | – | 16.4 µM | 20.8 µM | 28.9 µM | 8.6 µM | –
6 | COc1ccc2c(c1O)-c1nccc(C)c1C2=O | – | – | – | – | 21.7 µM | > 30 µM | > 30 µM | > 30 µM | –
